Calls of active or inactive are those of the source. No cut-off for these calls is given here.
Tests used:
[1] = biological target: Mitogen-activated protein kinase 1 (Homo sapiens) (UniProt P28482); assay: Induction of ERK2 phosphorylation at Tyr204 residues in H2O2 treated human TIG3 cells at 0.6 uM pretreated with H2O2 for 2 hrs followed by compound addition by immunoblot analysis
Procedure, shortened: (§1)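 TIG-3 cells stressed with H2O2 (500 μM, 2 h), then recovered in medium containing 0.3 or 0.6 μM compound. Lysed in NP40 buffer; 10−20 μg protein immunoblotted for pAkt Ser473, p-p38 Thr180/Tyr182, p-p44/42 Thr202/Tyr204, β-catenin, survivin, Bcl-2 or full-length PARP-1. Triplicate experiments.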

TIG-3 [2] = assay: Cytoprotective activity against UV irradiation-induced stress in human TIG3 cells assessed as decrease in CARF level irradiated with 50 mJ/cm2 of UV radiations followed by compound addition by immuno fluorescence staining based assay; format: functional, cell-based
TIG-3 [3] = assay: Decrease in Nrf2 expression level in human TIG3 cells at 0.3 to 3 uM by immunoblot analysis; format: ADME, cell-based; settings: tig-3, 3 µM
Procedure, shortened: (§2)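 TIG-3 cells treated with compound, lysed in NP40 buffer (centrifuged 20 min, 4 °C); 10−20 μg protein immunoblotted for indicated proteins; band quantitation from three independent experiments, Student's t or Mann−Whitney test.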

TIG-3 [4] = assay: Effect on p21 WAF1 expression level in human TIG3 cells at 0.3 to 3 uM by immunoblot analysis; format: ADME, cell-based; settings: tig-3, 3 µM; procedure, shortened: as §2
TIG-3 [5] = assay: Cytoprotective activity against H2O2-induced oxidative stress in human TIG3 cells assessed as decrease in CARF level pretreated with H2O2 for 2 hrs followed by compound addition by immuno fluorescence staining based assay; format: functional, cell-based
TIG-3 [6] = assay: Effect on p53 expression level in human TIG3 cells at 0.3 to 3 uM by immunoblot analysis; format: cell-based; settings: tig-3, 3 µM; procedure, shortened: as §2
TIG-3 [7] = assay: Effect on mortalin expression level in human TIG3 cells at 0.3 to 3 uM by immuno fluorescence analysis; format: ADME, cell-based; settings: tig-3, 3 µM
Procedure, shortened: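 Methanol-fixed (chilled absolute methanol) TIG-3 fibroblasts treated with Wi-A or 3βmWi-A; immunofluorescence staining with antibodies, imaged by epifluorescence microscopy; signal quantitated from three independent experiments.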

TIG-3 [8] = assay: Cytoprotective activity against H2O2-induced oxidative stress in human TIG3 cells assessed as decrease in gammaH2AX level at 0.6 uM pretreated with H2O2 for 2 hrs followed by compound addition by immuno fluorescence staining based analysis; format: functional, cell-based
Procedure, shortened: (§3)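 TIG-3 fibroblasts (DMEM, 10% FBS, 37 °C) stressed with H2O2 (500 μM, 2 h) or UV (50 mJ/cm2), then recovered in compound-supplemented medium. Cells fixed in chilled absolute methanol and immunostained for the marker. Images taken by fluorescence microscopy and staining intensity quantified. Triplicate experiments.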

TIG-3 [9] = assay: Induction of oxidative stress in human TIG3 cells assessed as increase in p53 expression level at 0.6 uM by immunoblot analysis; format: cell-based; settings: tig-3, 0.6 µM; procedure, shortened: as §2
[10] = biological target: T1, MAP kinase p38 (Homo sapiens) (UniProt O15264+Q15759+Q16539+P53778); assay: Induction of p38 MAPK phosphorylation at Thr180/Tyr182 residues in H2O2 treated human TIG3 cells pretreated with H2O2 for 2 hrs followed by compound addition by immuno fluorescence staining based analysis; procedure, shortened: as §3
[11] = biological target: Mitogen-activated protein kinase 1 (Homo sapiens) (UniProt P28482); assay: Induction of ERK2 phosphorylation at Tyr204 residues in H2O2 treated human TIG3 cells pretreated with H2O2 for 2 hrs followed by compound addition by immuno fluorescence staining based analysis; procedure, shortened: as §3
TIG-3 [12] = assay: Induction of oxidative stress against human TIG3 cells assessed as increase in CARF mRNA levels by RT-PCR analysis; format: cell-based
Procedure, shortened: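 Total RNA from treated TIG-3 cells; cDNA from 2 μg RNA; PCR 95 °C 10 min, 30 cycles (95 °C 45 s, 58 °C 1 min, 72 °C 45 s), 72 °C 10 min; products on 0.8% agarose, band densitometry; three independent experiments.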

TIG-3 [13] = assay: Cytoprotective activity against H2O2-induced oxidative stress in human TIG3 cells assessed as increase in Bcl2 level at 0.6 uM pretreated with H2O2 for 2 hrs followed by compound addition by immunoblot analysis; format: functional, cell-based; procedure, shortened: as §1
[14] = biological target: T1, MAP kinase p38 (Homo sapiens); assay: Induction of p38 MAPK phosphorylation at Thr180/Tyr182 residues in H2O2 treated human TIG3 cells at 0.6 uM pretreated with H2O2 for 2 hrs followed by compound addition by immunoblot analysis; procedure, shortened: as §1
TIG-3 [15] = assay: Cytoprotective activity against H2O2-induced oxidative stress in human TIG3 cells assessed as decrease in protein disulfide isomerase expression level at 0.6 uM pretreated with H2O2 for 2 hrs followed by compound addition by immuno fluorescence staining based analysis; format: functional, cell-based; procedure, shortened: as §3
[16] = biological target: Mitogen-activated protein kinase 3 (Homo sapiens) (UniProt P27361); assay: Induction of ERK1 phosphorylation at Thr202 residues in UV-irradiated human TIG3 cells using 50 mJ/cm2 of UV radiations followed by compound addition by immuno fluorescence staining based analysis; procedure, shortened: as §3
TIG-3 [17] = assay: Cytoprotective activity against H2O2-induced oxidative stress in human TIG3 cells assessed as decrease in 53BP1 level at 0.6 uM pretreated with H2O2 for 2 hrs followed by compound addition by immuno fluorescence staining based analysis; format: functional, cell-based; procedure, shortened: as §3
TIG-3 [18] = assay: Cytoprotective activity against UV irradiation-induced stress in human TIG3 cells assessed as decrease in p53 level irradiated with 50 mJ/cm2 of UV radiations followed by compound addition by immuno fluorescence staining based assay; format: functional, cell-based
[19] = biological target: T1, MAP kinase p38 (Homo sapiens); assay: Induction of p38 MAPK phosphorylation at Thr180/Tyr182 residues in UV-irradiated human TIG3 cells using 50 mJ/cm2 of UV radiations followed by compound addition by immuno fluorescence staining based analysis; procedure, shortened: as §3
TIG-3 [20] = assay: Cytoprotective activity against UV irradiation-induced stress in human TIG3 cells assessed as increase in cell survival irradiated with 50 mJ/cm2 of UV radiations followed by compound addition measured after 2 days by crystal violet staining based assay; format: functional

Mitogen-activated protein kinase 1 (Homo sapiens), sequence (P28482 whole entry): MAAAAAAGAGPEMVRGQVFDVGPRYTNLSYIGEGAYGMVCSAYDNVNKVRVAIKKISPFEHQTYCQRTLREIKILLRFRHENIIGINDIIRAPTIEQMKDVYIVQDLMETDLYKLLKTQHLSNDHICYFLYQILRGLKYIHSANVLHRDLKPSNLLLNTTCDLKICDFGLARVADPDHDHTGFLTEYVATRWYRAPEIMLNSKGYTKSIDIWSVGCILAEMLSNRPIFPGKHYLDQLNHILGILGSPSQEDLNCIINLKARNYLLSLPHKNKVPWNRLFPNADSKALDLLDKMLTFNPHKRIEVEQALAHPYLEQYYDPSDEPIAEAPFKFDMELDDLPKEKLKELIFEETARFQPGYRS
Mitogen-activated protein kinase 3 (Homo sapiens), sequence (P27361 whole entry): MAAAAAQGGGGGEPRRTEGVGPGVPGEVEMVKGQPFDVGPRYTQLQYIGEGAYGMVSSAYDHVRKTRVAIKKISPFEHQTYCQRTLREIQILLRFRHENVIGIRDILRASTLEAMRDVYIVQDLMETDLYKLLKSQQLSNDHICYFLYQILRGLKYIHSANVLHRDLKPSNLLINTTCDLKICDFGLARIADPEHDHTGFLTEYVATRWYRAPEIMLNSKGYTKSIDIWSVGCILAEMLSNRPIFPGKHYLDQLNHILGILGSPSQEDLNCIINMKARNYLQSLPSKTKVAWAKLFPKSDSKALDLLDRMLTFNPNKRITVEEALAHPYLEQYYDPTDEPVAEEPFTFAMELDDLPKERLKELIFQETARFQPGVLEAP

Compound: CO[C@H]1CC(=O)[C@]2(C)[C@H]3CC[C@]4(C)[C@@H]([C@H](C)[C@H]5CC(C)=C(CO)C(=O)O5)CC[C@H]4[C@@H]3C[C@H]3O[C@]32[C@H]1O
- Activity [1]: Active
- Activity (TIG-3 [2]): Active
- Activity (TIG-3 [3]): Non-Toxic
- Activity (TIG-3 [4]): Non-Toxic
- Activity (TIG-3 [5]): Active
- Activity (TIG-3 [6]): Non-Toxic
- Activity (TIG-3 [7]): Non-Toxic
- Activity (TIG-3 [8]): Active
- Activity (TIG-3 [9]): Non-Toxic
- Activity [10]: Active
- Activity [11]: Active
- Activity (TIG-3 [12]): Non-Toxic
- Activity (TIG-3 [13]): Active
- Activity [14]: Active
- Activity (TIG-3 [15]): Active
- Activity [16]: Active
- Activity (TIG-3 [17]): Active
- Activity (TIG-3 [18]): Active
- Activity [19]: Active
- Activity (TIG-3 [20]): Dose-dependent effect

Source: ChEMBL document CHEMBL4138133, “2,3-Dihydro-3β-methoxy Withaferin-A Protects Normal Cells against Stress: Molecular Evidence of Its Potent Cytoprotective Activity” (J Nat Prod, 2017)
